According to ChEMBL document CHEMBL1122651, “5-Aryl-3-azabicyclo[3.2.0]heptan-6-one ketals, compounds with morphine-like analgesic activity” (J Med Chem, 1984):

Legend:
[1] = test system: Rattus norvegicus; assay: Analgesic activity of intraperitoneally administered compound was determined by the inflamed rat-paw reversal of abnormal (three-legged) gait; R (reject) highest dose tested inactive; type: functional; conditions: ip
Procedure, shortened: (§1)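 Rats with an inflamed paw and abnormal three-legged gait, dosed with compound or vehicle. Reversal of the abnormal gait is scored. A reduction of abnormal gait of at least 50% counts as a positive analgesic response. ED50 and 95% confidence limits by Finney's linear arc sine transformation.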

[2] = species: Rattus norvegicus; assay: Ability to displace [3H]naloxone binding from homogenates of rat brain minus cerebellum at the concentration of 0.78 uM
Procedure, shortened: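 Competition binding of [3H]naloxone to rat brain homogenate with cerebellum removed. Pert–Snyder procedure as modified by Ong et al. Percent inhibition of stereospecific binding read at a single drug concentration of 0.78 μM.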

[3] = species: Rattus norvegicus; conditions: Brain, at 25 µM
[4] = species: Rattus norvegicus; assay: Concentration of drug required to inhibit the stereospecific binding of [3H]-naloxone (5 nM) to homogenates of rat brain minus cerebellum in the absence of 100 mM NaCl; type: functional, organism-based
[5] = species: Rattus norvegicus; assay: (§2) Concentration of drug required to inhibit the stereospecific binding of [3H]naloxone (5 nM) to homogenates of rat brain minus cerebellum in the presence of 100 mM NaCl; type: functional
Procedure, shortened: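 Displacement of [3H]naloxone (5 nM) from stereospecific sites in rat brain homogenate (minus cerebellum), run with 100 mM NaCl added. Eight displacing ligand concentrations, each analysis in triplicate. Value is the drug concentration giving 50% inhibition of binding.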

[6] = test system: Rattus norvegicus; assay: Analgesic activity of intraperitoneally administered compound was determined by the inflamed rat-paw reversal of abnormal (three-legged) gait; 4/4 Active; type: functional; conditions: ip; procedure, shortened: as §1
[7] = species: Rattus norvegicus; assay: as §2
[8] = test system: Rattus norvegicus; assay: Analgesic activity of subcutaneously administered compound was determined by the inflamed rat-paw reversal of abnormal (three-legged) gait; 0.06-2.0; conditions: sc
[9] = species: Rattus norvegicus; conditions: Brain, at 0.78 µM
[10] = species: Rattus norvegicus; assay: animal or person; conditions: po
[11] = test system: Rattus norvegicus; assay: Analgesic activity of intraperitoneally administered compound was determined by the inflamed rat-paw reversal of abnormal (three-legged) gait; type: functional; conditions: ip; procedure, shortened: as §1
[12] = test system: Rattus norvegicus; assay: Analgesic activity of perorally administered compound was determined by the inflamed rat-paw reversal of abnormal (three-legged) gait; type: functional; conditions: po; procedure, shortened: as §1
[13] = test system: Rattus norvegicus; assay: Analgesic activity of intraperitoneally administered compound was determined by the inflamed rat-paw reversal of abnormal (three-legged) gait; 8/10 Active; type: functional; conditions: ip; procedure, shortened: as §1

Compound | inhibition [3] [%] | IC50 [4] [nM] | IC50 [5] [nM] | other results
COC1(OC)CC2CN(C)CC21c1ccc(C)cc1 (stereo not drawn) | 62 |  |  | ED50 [1]: 25 mg/kg; inhibition [2]: 11%
C=CCN1CC[C@]23CCCC[C@H]2[C@H]1Cc1ccc(O)cc13 [LEVALLORPHAN] |  | 9 | 34 | 
COC1(OC)CC2CN(C)CC21c1ccccc1 (stereo not drawn) | 62 |  |  | ED50 [6]: < 25 mg/kg; inhibition [2]: 13%
CN1CC[C@]23c4c5ccc(O)c4O[C@H]2[C@@H](O)C=C[C@H]3[C@H]1C5.CN1CC[C@]23c4c5ccc(O)c4O[C@H]2[C@@H](O)C=C[C@H]3[C@H]1C5.O=S(=O)(O)O | 100 | 74 |  | IC50 [7]: 380 nM; ED50 [8]: 0.4 mg/kg; inhibition [9]: 97%; ED50 [10]: 35 mg/kg
COc1ccc2c3c1O[C@H]1[C@@H](O)C=C[C@H]4[C@@H](C2)N(C)CC[C@@]341 [CODEINE] |  | 2600 | 22000 | 
COC1(OC)CC2CN(C)CC21c1cccc(O)c1 (stereo not drawn) | 99 | 61 | 579 | ED50 [11]: ~3 mg/kg; inhibition [9]: 85%
C=CCN1CC[C@]23c4c5ccc(O)c4O[C@H]2C(=O)CC[C@@]3(O)[C@H]1C5 [NALOXONE] |  | 46 | 42 | 
COc1cccc(C23CN(C)CC2CC3(OC)OC)c1 (stereo not drawn) | 61 | 9920 | 62500 | ED50 [12]: 4 mg/kg; inhibition [2]: 7%
COc1cccc(C23CN(C)CC2CC32OCC(C)(C)CO2)c1.O=C(O)/C=C/C(=O)O (stereo not drawn) |  |  |  | ED50 [13]: < 25 mg/kg
COc1cccc(C23CNCC2CC3(OC)OC)c1 (stereo not drawn) |  |  |  | ED50 [11]: > 25 mg/kg
COc1cccc(C23CN(C)CC2CC3=O)c1 (stereo not drawn) | 22 |  |  | ED50 [1]: 25 mg/kg; inhibition [9]: 12%
